In the library only some 2.3% were active in any assay of this set; here they are far more common.
bCat nuc transl: beta-catenin nuclear translocation modulation; AID 1665; actives 0.3% (n = 190,000); HeLa beta-catenin nuclear translocation, immunofluorescence imaging; nuclear translocation activity, % at 5 µM;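 active = nuclear translocation activity above 50% at 5 µM, with a well cell count of 50 or more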;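 note: per-cell ratio of nuclear to cytoplasmic median beta-catenin stain intensity; plate controls were DMSO negative control for no effect and GSK-3 inhibitor IX positive control for full effect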
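Test system: HeLa cells, endogenous beta-catenin; Compound: single 5 µM dose plus 0.02–20 µM confirmation series; Times: compound exposure 24 h at 37°C; Signal: fluorescence imaging of beta-catenin antibody stain plus DAPI; Read-out: % activation, nuclear-to-cytoplasmic median beta-catenin signal ratio per cell.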
Dynein cargo inh: dynein cargo transport inhibition. z-score, hits read low. 3617.4 mouse cells, GR-EGFP nuclear translocation imaging; test concentration mostly 20 µM; stimulated with dexamethasone, 1 µM; hits give low values. AID 1381. actives 0.47% (n = 220,000);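 active = plate z-score of nuclear minus cytoplasmic receptor signal below a set negative limit, without overly bright fluorescence or cell loss, cut at about -3.5 in these data, passing the limit was not always enough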;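 note: z-score of nuclear minus cytoplasmic ring GR-EGFP intensity difference per well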
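medium = tetracycline-free induction medium containing charcoal-stripped FBS | also added = 1.0 µM final dexamethasone stimulus | schedule = 48 h induction, 1 h compound, 30 min dex at 37 °C | technique = fixed, Hoechst-stained cells imaged at 10x for EGFP | measure = GR-EGFP nuclear translocation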
Ins promoter up: MIN6 insulin promoter up-regulation; actives 0.3% (n = 190,000); MIN6 insulin promoter-GFP reporter, high-content imaging; hits give high values; AID 1625; z-score at 5 µM;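 active = z-score above 3 at 5 µM with at least 500 cells counted in the well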
MT stabilizer: microtubule stabilization, imaging screen; HeLa tubulin immunostaining HCS, 24 h; share of cells brighter than vehicle mean+2SD; % tubulin-high responders, % at 10 µM; actives 0.83% (n = 200,000); AID 2205;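 active = plate Z-score above 3 for both tubulin-high and condensed-nucleus cell shares, with cell loss under 80%, at 10 µM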;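 note: anti alpha tubulin signal scored within the nucleus-defined area of each cell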
Autophagy HCS: autophagy modulation, high-content screen; MEF GFP-LC3 puncta imaging; test concentration mostly 10 µM; calls only at 10 µM (by protocol); actives 0.98% (n = 190,000);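 active = percentage of spot-positive cells more than 3 SD above its plate mean, without a fluorescence outlier flag or 80% toxicity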;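 note: spot-positive cell cutoff set from DMSO-treated cells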
Numbers without * were called inactive.

Screening Cc1noc(C)c1COc1cccc(C(=O)NCCc2c[nH]c3ccccc23)c1 returned bCat nuc transl -1.4, Dynein cargo inh 0.366, Ins promoter up 0.31, MT stabilizer 23.9* and Autophagy HCS inactive.
For CCN(CC)c1ccc(/C=C2\CCC(/C=C(\C#N)C(=O)Nc3ccccc3F)=C2N2CCOCC2)cc1 the results were bCat nuc transl 1.6, Dynein cargo inh -0.65, Ins promoter up 0.38, MT stabilizer 57.0 and Autophagy HCS inactive.
Screening CC(C)(C)c1ccc(-c2nnc(N)o2)cc1 returned bCat nuc transl -2.1, Dynein cargo inh -1.26 and Ins promoter up 0.09.
CC(C)c1ccc(NC(=S)NCCc2c[nH]c3ccccc23)cc1 was read as bCat nuc transl 4.4, Dynein cargo inh 0.428, Ins promoter up 0.39, MT stabilizer 1.1 and Autophagy HCS inactive.
For Cc1cc(N2C(=O)C=CC2=O)c([N+](=O)[O-])cc1C the results were Dynein cargo inh -6.27*, Ins promoter up 0.57, MT stabilizer 1.9 and Autophagy HCS inactive.
For Nc1c(C(=O)Nc2nccs2)sc2nc(-c3cccs3)cc(C(F)(F)F)c12 the results were bCat nuc transl -1.9, Dynein cargo inh -1.3, MT stabilizer 2.6 and Autophagy HCS active.
For CCCN1C(=O)S/C(=C\c2ccc(N3CCOCC3)o2)C1=O the results were bCat nuc transl 3.7, Dynein cargo inh -1.11, MT stabilizer 3.6 and Autophagy HCS inactive.
Screening CCN(CC)S(=O)(=O)c1ccc2oc(C(=O)Nc3ccc(OC)cc3OC)c(C)c2c1 returned bCat nuc transl -0.5, Dynein cargo inh 0.571, Ins promoter up -1.63, MT stabilizer 7.6 and Autophagy HCS inactive.
Cc1ccc(C(C(=O)NCc2ccccc2)N(Cc2cccs2)C(=O)c2ccc3c(c2)OCCO3)cc1 (centres undefined) was read as bCat nuc transl -2.2, Dynein cargo inh -1.65, Ins promoter up -1.25, MT stabilizer 8.1 and Autophagy HCS active.
For COC(=O)c1sccc1-n1cccc1C(=O)C(=O)Nc1ccc(F)cc1 the results were bCat nuc transl 1.3, Dynein cargo inh 0.664, Ins promoter up -0.59, MT stabilizer 2.7 and Autophagy HCS inactive.
`CCC(=O)Nc1ccc2c(c1)ncn2-c1ccccc1` gave bCat nuc transl 0.5, Dynein cargo inh -0.159, Ins promoter up 4.96*, MT stabilizer 2.5 and Autophagy HCS inactive.
`CCCCNC(=S)NC(=O)c1ccc(Cl)cc1Cl` gave bCat nuc transl 1.5, Dynein cargo inh 0.512, Ins promoter up 3.14*, MT stabilizer 3.2 and Autophagy HCS inactive.
For CN(C)c1ccc(/C=N/NC(=O)c2ccccc2Cl)cc1 the results were bCat nuc transl 76.7*, Dynein cargo inh 0.174, Ins promoter up 0.2, MT stabilizer 21.2* and Autophagy HCS inactive.
Cc1ccc(/C=C(\NC(=O)c2ccccc2)C(=O)N2CCCC2C(=O)O)cc1 (centres undefined) was read as bCat nuc transl -4.2, Dynein cargo inh -0.404, Ins promoter up 0.34, MT stabilizer 3.4 and Autophagy HCS inactive.
COc1ccc(OC)c(Nc2nc3nonc3nc2N2CCCC(C)C2)c1 (centres undefined) was read as bCat nuc transl 3.5, Dynein cargo inh -0.345, Ins promoter up -1.3, MT stabilizer 1.9 and Autophagy HCS active.
`COc1cc(OC)cc(C(=O)Nc2c(C)nn(-c3ccccc3)c2C)c1` gave bCat nuc transl 0.2, Dynein cargo inh 0.0698, MT stabilizer 12.6* and Autophagy HCS inactive.
O=C(O)c1cnn(-c2nc(-c3ccc(F)cc3)cs2)c1C(F)(F)F was read as bCat nuc transl -1.5, Dynein cargo inh -0.712, Ins promoter up 0.17, MT stabilizer 1.8 and Autophagy HCS inactive.
`Cn1cccc1/C=C1\SC(=Nc2ccccc2)NC1=O` gave bCat nuc transl 85.6*, Dynein cargo inh 0.782 and Ins promoter up 0.1.
Screening CCOC(=O)NNC(=S)Nc1c(C)n(C)n(-c2ccccc2)c1=O returned bCat nuc transl -3.5, Dynein cargo inh -0.103 and Ins promoter up 0.04.
Screening O=C(CSc1ccccc1)N/N=C/c1ccccc1O returned bCat nuc transl 0.6, Dynein cargo inh -0.996, Ins promoter up -0.04, MT stabilizer 3.2 and Autophagy HCS inactive.
Screening C[C@H](NC(=O)c1ccccc1Cl)C(=O)NCc1cccs1 returned bCat nuc transl -0.9, Dynein cargo inh -1.21, Ins promoter up -0.5, MT stabilizer 1.6 and Autophagy HCS inactive.
CCOC(=O)c1sc2nccc(OC)c2c1N=CNOC was read as bCat nuc transl -0.4, Dynein cargo inh -0.984, Ins promoter up 0.04, MT stabilizer 4.2 and Autophagy HCS inactive.
Cc1cccc(N2CCN(C(=O)c3ccc(Cl)c(S(=O)(=O)NCc4ccco4)c3)CC2)c1C was read as bCat nuc transl 0.8, Dynein cargo inh 2.45, Ins promoter up -0.63, MT stabilizer 42.5* and Autophagy HCS inactive.
O=C(N/N=C/c1cccs1)c1cc(C2CC2)nc2ccccc12 was read as bCat nuc transl 61.4*, Dynein cargo inh 1.25, Ins promoter up -0.03, MT stabilizer 16.5* and Autophagy HCS inactive.
`CCOC(=O)Cc1csc(NC(=O)c2ccc(C)cc2)n1` gave bCat nuc transl 1.1, Dynein cargo inh 0.405, MT stabilizer 2.3 and Autophagy HCS inactive.
For C/C(=N\NC(=O)c1ccc(COc2ccccc2)cc1)c1ccncc1 the results were bCat nuc transl -4.9, Dynein cargo inh -0.352, Ins promoter up -0.81, MT stabilizer 3.1 and Autophagy HCS inactive.
Screening O=C(CCc1nnc(Cc2ccc(-c3ccccc3)cc2)o1)NCCc1cccnc1 returned bCat nuc transl -0.8, Dynein cargo inh 0.463, Ins promoter up -0.5, MT stabilizer 4.5 and Autophagy HCS inactive.
`COc1ccc(C(=O)/C(C#N)=N/Nc2ccccc2[N+](=O)[O-])cc1` gave bCat nuc transl 59.1*, Dynein cargo inh -0.308, Ins promoter up -0.28, MT stabilizer 10.8 and Autophagy HCS inactive.
`O=C(Cn1cnc2c(nnn2-c2cccc(Cl)c2)c1=O)NCc1ccccc1` gave bCat nuc transl -4.9, Dynein cargo inh -0.000684, Ins promoter up -0.16, MT stabilizer 5.1 and Autophagy HCS inactive.
`CNC(=O)c1ccc(-c2sc3nc(N4CCOCC4)c4c(c3c2N)CC(C)(C)OC4)o1` gave bCat nuc transl -0.4, Dynein cargo inh -0.834, Ins promoter up 3.23*, MT stabilizer 2.8 and Autophagy HCS inactive.
Cc1cc(C)c2nc(NNC(=O)c3cc(-c4cccs4)nc4ccccc34)sc2c1 was read as bCat nuc transl 0.0, Dynein cargo inh -0.611, Ins promoter up 3.73*, MT stabilizer 2.7 and Autophagy HCS inactive.
For CSCCOC(=O)c1[nH]c2c(c1C)C(=O)CC(c1ccco1)C2 (centres undefined) the results were bCat nuc transl 92.4*, Dynein cargo inh -0.452, Ins promoter up -0.45, MT stabilizer 7.9 and Autophagy HCS inactive.

Screening results as filed in PubChem.
